Source: PubChem (Sanford-Burnham Center for Chemical Genomics)
This is a sample that favours compounds with a hit; in the whole collection about 2.5% have one here.
FLuc inhib CS – Photinus pyralis luciferase inhibition counter-screen; inhibition, % at 10 µM; P08659; hit rate 1.5% among 200,000; ATPLite firefly luciferase biochemical luminescence, 10 min; AID 1006;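 active = inhibition above about 50% when tested at 10 µM, limit read from the data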
Target sequence (P08659 whole entry, looked up): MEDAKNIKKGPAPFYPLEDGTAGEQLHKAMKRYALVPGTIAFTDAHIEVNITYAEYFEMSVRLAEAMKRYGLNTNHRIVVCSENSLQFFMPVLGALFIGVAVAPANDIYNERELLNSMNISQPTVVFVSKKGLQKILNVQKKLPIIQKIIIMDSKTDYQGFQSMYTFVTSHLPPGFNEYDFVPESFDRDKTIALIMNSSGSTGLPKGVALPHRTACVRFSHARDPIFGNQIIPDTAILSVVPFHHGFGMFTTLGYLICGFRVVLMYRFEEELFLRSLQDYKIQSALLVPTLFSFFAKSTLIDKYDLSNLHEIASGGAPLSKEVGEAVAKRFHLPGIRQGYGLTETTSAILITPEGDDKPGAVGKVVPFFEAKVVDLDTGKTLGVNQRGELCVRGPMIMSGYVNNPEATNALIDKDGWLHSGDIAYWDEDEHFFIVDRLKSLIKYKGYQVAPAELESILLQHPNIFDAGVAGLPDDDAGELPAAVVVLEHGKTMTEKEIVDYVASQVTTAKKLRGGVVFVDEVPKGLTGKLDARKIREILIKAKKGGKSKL
Diaphorase inh – diaphorase inhibition or chemical oxidation counter-screen; diaphorase resazurin-to-resorufin fluorescence, NADH, 16 min; bacterial (C. kluyveri) enzyme, not human; inhibition, % at 20 µM; hit rate 0.69% among 190,000; AID 1217;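 active = primary screen inhibition at 20 µM above a set limit, cut at about 50% in these data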
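Test system: Clostridium kluyveri diaphorase enzyme / Quantity: diaphorase at 0.14 U/mL in enzyme working solution / Incubation: 16-min room-temperature incubation before reading / Benchmarks: NADH-free wells as positive control, DMSO-only neutral wells / Signal: resorufin fluorescence 544/590 nm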
Diaphorase act – diaphorase activation or chemical reduction counter-screen | Diaphorase/resazurin coupled assay, resorufin fluorescence, 16 min; hits give high values; 1 = vehicle wells, 0 = NADH-free wells | activation factor at 20 µM | hit rate 0.005% among 190,000;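 active = diaphorase activity raised at least twofold by the compound at 20 µM; inactive = activation factor below 2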
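Test system: Clostridium kluyveri diaphorase, purified enzyme; input: enzyme 0.07 U/mL final; buffer or medium: 50 mM HEPES pH 7.4 with 4.542 mM MgCl2, 0.005% Tween 20; also added: 0.114 mM NADH and 0.1 mM resazurin, final amounts; schedule: 16 min enzyme reaction, ambient temperature; technique: fluorescence of resorufin, 544 nm excitation, 590 nm emission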
FLuc act counter – firefly luciferase counter-screen for stimulation assays; P08659; ATPlite luciferase biochemical, luminescence, 10 min; 0 = ATP-free wells, 1 = DMSO control; activation factor at 10 µM; 200,000 tested, under 10 active; AID 1027;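 active = luciferase activation factor, scaled between plate controls, of at least 2 with compound at 10 µM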
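System: cell-free luciferase reagent; medium: PBS as buffer for the ATP substrate; doses: test compounds dosed from 2 mM stocks in 100% DMSO; incubation: 10 min, room temperature; measured by: luminescence from luciferase reaction; read-out: luciferase activation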
PMI act – activators of human phosphomannose isomerase; P34949; purified human PMI, coupled resazurin fluorescence, 20 min; hits give high values; 1 = vehicle control, 0 substrate-free wells; activation factor at 20 µM; hit rate 0.005% among 190,000; AID 1214;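 active = activation factor of 2 or more at 20 µM, relative to plate controls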
PMI act hi M6P – PMI (human) activation, high substrate; AID 1216; coupled PMI enzyme assay, resazurin fluorescence, 20 min; hits give high values; 1 = untreated enzyme, 0 = substrate-free blank; P34949; hit rate 0.34% among 190,000; activation factor at 20 µM;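 active = activation factor of 2 or more at 20 µM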
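assay system = human phosphomannose isomerase with PGI, G6PDH, diaphorase coupling enzymes | quantity = 15 ng/mL PMI | incubation = enzyme reaction with compound 20 min at room temperature | medium = HEPES pH 7.4 buffer with MgCl2 and Tween-20 | compound dosing = one concentration, 20 µM, in 1% DMSO | measured by = Diaphorase-driven resazurin-to-resorufin fluorescence, excitation 544, emission 590 nm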
Numbers stand for hits; i = inactive; nt = no result shown.

SMILES | FLuc inhib CS | Diaphorase inh | Diaphorase act | FLuc act counter | PMI act | PMI act hi M6P
CCNc1nc(N)nc(-c2cc(Cl)ccc2O)n1 | 62.8 | i | i | i | i | i
Cc1cc(C)c2nc(NCCCNC(=S)NCCCN(C)C)c(C#N)cc2c1 | i | i | i | i | i | i
CCc1nnc(NC(=O)c2sc3nc4c(cc3c2N)CCCCC4)s1 | 68.3 | i | i | i | i | i
Cc1ccc(NC(=S)c2ccc(N(C)C)cc2)cc1 | 58 | i | i | i | i | i
Cc1ccc(NC(=O)CN2C(=O)S/C(=C/c3ccc(O)c([N+](=O)[O-])c3)C2=O)cc1C | i | 92 | i | i | i | i
Cc1c(Cl)cccc1N1CC(C(=O)Nc2nccs2)CC1=O (configuration not stated) | i | i | i | i | i | i
Cc1ccc(C)c(N2CCN(C(c3ccncc3)c3nnnn3Cc3ccccc3)CC2)c1 (configuration not stated) | i | i | i | i | i | 2.2
Cc1ccccc1C(=O)Nc1ccc2c(C#N)c3nc4ccccc4nc3n2c1 | i | 72.1 | i | i | i | i
O=C(CC1Nc2cccc3cccc(c23)NC1=O)Nc1ccccc1 (configuration not stated) | i | i | i | i | i | i
CCCCN1C(=O)/C(=C2\SC(N3CCCCC3)=NC2=O)c2ccccc21 | 55 | i | i | i | i | i
O=[N+]([O-])c1ccc(-n2cnc3ccccc32)c([N+](=O)[O-])c1 | i | i | i | i | i | i
COc1ccc(Oc2ccc(NC(=O)c3ccccc3C)cc2)cc1 | i | i | i | i | i | i
Cn1c(C(=O)NCc2ccccn2)cc2c(=O)n3ccccc3nc21 | 50.7 | i | i | i | i | i
CCNC(=S)NNC(=O)c1ccc(OC(F)F)cc1 | i | i | i | i | i | i
CCN(CC)C(=O)c1ccc2nc3ccccc3nc2c1 | i | i | i | i | i | 2.2
CC(C)C(=O)Nc1ccc2nn(-c3ccccc3)nc2c1 | 69 | i | i | i | i | i
O=C(/C=C/Sc1ccccc1)c1ccccc1 | 87.5 | i | i | i | i | i
Cc1occc1C(=O)N=Nc1c(O)n(C)c2ccccc12 | 60 | i | i | i | i | i
COc1cc(-c2nc(S(=O)(=O)c3ccc(C)cc3)c(N(C)C)o2)cc(OC)c1OC | i | i | i | i | i | 2
CCOC(=O)C(=NC1CCCCC1)NNc1cccc(C(F)(F)F)c1 | i | i | i | i | i | i
CN(C)S(=O)(=O)Nc1ccccc1F | i | i | i | i | i | i
O=C(Nc1ccc(N2CCOCC2)cc1)c1ccc2nc(-c3ccco3)c(-c3ccco3)nc2c1 | i | i | i | i | i | i
Cc1noc(N)c1C(=O)Nc1ccc(C(C)(C)C)cc1 | 67 | i | i | i | i | i
CCCC[n+]1c(C)sc2ccc(C)cc21 | i | 66 | i | i | i | i
COc1cc(/C=C2\N=C(c3c(-c4ccccc4)noc3C)OC2=O)ccc1OC(C)=O | i | i | i | i | i | i
SMILES | FLuc inhib CS | Diaphorase inh | Diaphorase act | FLuc act counter | PMI act | PMI act hi M6P
CC(C)CC1NC(=S)N(C2CCCCC2)C1=O (configuration not stated) | i | i | i | i | i | i
Cc1ccc(CNS(=O)(=O)/C=C/c2ccc3c(c2)OCO3)cc1 | i | i | i | i | i | i
O=C(NNc1c(Cl)cc(Cl)cc1Cl)C1CCC1 | i | i | i | i | i | i
Cc1ccc2nc(-c3ccc(NC(=O)CCN4C(=O)c5ccccc5C4=O)cc3)sc2c1 | 67.5 | i | i | i | i | i
COc1cccc(C(=O)O/N=C(\C)c2cnccn2)c1 | 65 | i | i | i | i | i
COc1ccc(-n2cnc3ccccc32)cc1 | i | i | i | i | i | i
C/C(=N\Nc1ccccn1)c1ccc(N2CCOCC2)cc1 | i | i | i | i | i | i
O=C(Nc1cc2nn(-c3ccccc3)nc2cc1Cl)c1ccco1 | i | i | i | i | i | i
CCOC(=O)c1cnc(-n2nc(C)cc2C)nc1N1CCOCC1 | i | i | i | i | i | i
CCC(=O)NNc1ccc(Br)cc1 | i | i | i | i | 2 | 2.8
CC/C(=N/Nc1ccc(Cl)cc1)c1cnnc(SC)n1 | i | i | i | i | i | 2.5
CCC(=O)Nc1cccc(NC(=O)c2cc3ccccc3o2)c1 | 54 | i | i | i | i | i
COc1ccc(CCNC(=O)CSc2nc3[nH]ncc3c(=O)n2-c2ccc(Cl)cc2Cl)cc1OC | i | 73 | i | i | i | i
CC(C)CC(=O)NC(c1cccs1)c1ccc2cccnc2c1O (configuration not stated) | i | nt | nt | i | nt | nt
COc1cc(NC(=O)CSc2nc(C)c(C)c(C)n2)c(C)cc1[N+](=O)[O-] | i | i | i | i | i | i
CC(=S)/C=C1\Sc2ccccc2N1C | i | i | i | i | i | i
CCC(=O)Nc1cc2nn(-c3ccc(C)cc3)nc2cc1C | 66 | i | i | i | i | i
COc1ccc(-c2nc(NC(=O)c3[nH]c(C)c(C(C)=O)c3C)sc2C)cc1 | i | i | i | i | i | i
O=C(c1ccc(N2CCOCC2)cc1)c1cccs1 | 65.7 | i | i | i | i | i
Cc1c2cc(O)c(=O)cc-2oc2cc(O)c(O)cc12 | i | 80 | i | i | i | i
CC(=O)n1cc([C@@H]2C=C(C(=O)Nc3ccccc3)O[C@H](OCc3ccc(CO)cc3)C2)c2ccccc21 | i | 51 | i | i | i | i
N#Cc1c2ccc(O)cc2n2ccccc12 | i | i | i | i | i | i
Cc1cccc(C(=O)N/N=C/c2ccc[nH]2)c1 | i | i | i | i | i | i
O=C(c1cc(-c2ccc(Cl)c(Cl)c2)on1)N1CCCC1 | i | i | i | i | i | i
Nc1cccc2cnccc12 | i | 54 | i | i | i | i
Fc1cccc(Cl)c1Cn1nnc2c(NCc3ccncc3)ncnc21 | i | i | i | i | i | i
COc1ccc(C(=O)O/N=C(\C)c2ccccc2)cc1 | 90 | i | i | i | i | i
